The record followed here is ChEMBL document CHEMBL2331115, “Development of silicon-containing bis-phenol derivatives as androgen receptor antagonists: selectivity switching by C/Si exchange” (Bioorg Med Chem, 2013).

Active and inactive are the calls of the source. The rule behind the calls is not given here.

The target of assay [1] is T1, Vitamin D3 receptor (Homo sapiens) (UniProt P11473).
T1 sequence (whole entry): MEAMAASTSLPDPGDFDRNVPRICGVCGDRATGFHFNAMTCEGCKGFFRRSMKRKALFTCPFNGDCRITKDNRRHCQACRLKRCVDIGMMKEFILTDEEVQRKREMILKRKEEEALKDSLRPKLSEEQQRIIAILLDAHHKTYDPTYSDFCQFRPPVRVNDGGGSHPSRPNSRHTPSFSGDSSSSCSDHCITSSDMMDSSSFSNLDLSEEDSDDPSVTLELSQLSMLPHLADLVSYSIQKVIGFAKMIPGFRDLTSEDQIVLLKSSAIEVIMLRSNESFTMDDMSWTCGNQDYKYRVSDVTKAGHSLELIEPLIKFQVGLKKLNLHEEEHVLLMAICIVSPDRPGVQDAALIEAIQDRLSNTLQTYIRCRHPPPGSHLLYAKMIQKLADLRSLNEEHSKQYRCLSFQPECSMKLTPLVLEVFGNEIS
As to the kind of experiment: Agonist activity at CMX-GAL4 tagged human VDR expressed in HEK293 cells assessed as increase in transcriptional activity by luciferase reporter gene assay. Format: cell-based. The method in brief:
(§1)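 GAL4-hVDR ligand-binding fusion (CMX-GAL4 N-hVDR, 15 ng/well) cotransfected by calcium phosphate into HEK293 cells with TK-MH100x4-Luc reporter (50 ng) and β-galactosidase plasmid (10 ng). Cells grown in DMEM with 5% FBS, 37 °C, 5% CO2. Compound added 22 h post-transfection and cells harvested 16–20 h later. Luciferase normalized to β-galactosidase, means of triplicates. PC50 is the concentration giving 50% of the positive-control response.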
(In general: A reporter such as luciferase makes a cellular process visible.)

Assay [2] concerns the target Androgen receptor (Mus musculus) (UniProt P19091). As to the kind of experiment: Agonist activity at androgen receptor in androgen-dependent mouse SC3 cells assessed as stimulation of cell growth after 3 days. The class given is cell-based. As to conditions: SC-3. Summed up:
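Androgen-dependent mouse Shionogi carcinoma SC-3 cells grown 3 days at 37 °C, 5% CO2 in MEM-Alpha with 2% FBS plus test compound. Growth promotion scored by cell count.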

For assay [3] the target is unchanged. In words: Potency index, ratio of IC50 for hydroxyflutamide to IC50 for compound against androgen receptor in androgen-dependent mouse SC3 cells assessed as inhibition of testosterone-induced cell growth after 3 days. As to conditions: SC-3. The class given is cell-based. Summed up: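 SC-3 cells cultured 3 days at 37 °C, 5% CO2 in MEM-Alpha with 2% FBS and 10 nM testosterone, with or without compound. Cell number with testosterone alone set as 100%. IC50 is the concentration halving the testosterone-induced increase in cells, means of three experiments. Index is the reference antagonist IC50 divided by the compound IC50.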

In another assay the target is T2, Androgen receptor (Homo sapiens, UniProt P10275).
T2 sequence (P10275 whole entry): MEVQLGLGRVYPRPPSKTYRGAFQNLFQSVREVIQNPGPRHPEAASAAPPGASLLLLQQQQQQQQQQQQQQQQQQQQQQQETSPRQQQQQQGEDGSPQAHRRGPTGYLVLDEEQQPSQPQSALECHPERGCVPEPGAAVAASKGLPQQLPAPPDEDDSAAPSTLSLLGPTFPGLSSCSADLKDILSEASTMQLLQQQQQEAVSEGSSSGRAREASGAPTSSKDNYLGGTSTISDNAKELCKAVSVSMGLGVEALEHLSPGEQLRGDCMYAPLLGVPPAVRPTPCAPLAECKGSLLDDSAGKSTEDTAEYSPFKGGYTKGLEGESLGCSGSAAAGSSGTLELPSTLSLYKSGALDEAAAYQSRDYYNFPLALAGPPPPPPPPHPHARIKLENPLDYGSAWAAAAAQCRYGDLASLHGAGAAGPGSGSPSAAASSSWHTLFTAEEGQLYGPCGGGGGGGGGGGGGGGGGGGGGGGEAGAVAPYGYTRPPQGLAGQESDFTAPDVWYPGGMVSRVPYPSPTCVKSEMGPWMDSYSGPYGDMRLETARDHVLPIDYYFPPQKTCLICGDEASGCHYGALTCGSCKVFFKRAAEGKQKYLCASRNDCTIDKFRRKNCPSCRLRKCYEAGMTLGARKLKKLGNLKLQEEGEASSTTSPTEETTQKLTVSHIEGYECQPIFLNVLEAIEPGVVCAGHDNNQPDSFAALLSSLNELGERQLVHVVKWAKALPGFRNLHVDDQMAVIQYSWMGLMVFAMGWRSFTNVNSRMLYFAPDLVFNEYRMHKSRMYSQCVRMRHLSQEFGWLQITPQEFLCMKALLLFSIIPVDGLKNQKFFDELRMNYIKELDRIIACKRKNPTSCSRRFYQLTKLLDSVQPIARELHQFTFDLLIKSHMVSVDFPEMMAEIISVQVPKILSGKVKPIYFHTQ
In words: Antagonist activity at human androgen receptor expressed in HEK293 cells assessed as inhibition of transcriptional activity by luciferase and beta-galactosidase reporter gene assay. Format: cell-based.

For the next assay, the species on record is Homo sapiens. As to the kind of experiment: Selectivity index, ratio of agonist PC50 for CMX-GAL4 tagged human VDR to antagonist IC50 for human androgen receptor. The method in brief: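 Ratio of VDR PC50 to AR IC50. VDR PC50 comes from the GAL4-hVDR luciferase assay in HEK293 cells (50% of positive-control activity). AR IC50 is inhibition of hAR/ARE-luciferase transcription in HEK293 cells under testosterone, both β-galactosidase-normalized, means of three experiments.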

The target in assay [4] is T3, Androgen receptor (Homo sapiens) (UniProt P10275).
T3 sequence (whole entry): T2 sequence (P10275 whole entry)
In words: Agonist activity at human androgen receptor expressed in HEK293 cells assessed as increase in transcriptional activity in presence of 0.3 nM testosterone by luciferase and beta-galactosidase reporter gene assay. Format: cell-based. The method in brief:
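HEK293 cells in DMEM with 5% FBS, calcium-phosphate cotransfected with pSG5-hAR (33 ng/well), ARE-tlc-Luc reporter (33 ng) and β-galactosidase plasmid (10 ng). Compounds added 22 h after transfection, with 0.3 nM testosterone present. Harvested about 16–20 h later. Luciferase read and normalized to β-galactosidase, means of triplicates.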

The subject of a further assay is LNCaP. As to the kind of experiment: Growth inhibition of human LNCAP cells.
Another assay concerns HL-60. In words: Induction of monocytic cell differentiation in human HL60 cells.
For a further assay, the target named is T4, Vitamin D3 receptor (Homo sapiens, UniProt P11473).
T4 sequence (P11473 whole entry): T1 sequence (whole entry)
In words: Agonist activity at VDR (unknown origin) by reporter gene assay. Summed up: as §1

Chain of Androgen receptor (Mus musculus) (P19091 whole entry): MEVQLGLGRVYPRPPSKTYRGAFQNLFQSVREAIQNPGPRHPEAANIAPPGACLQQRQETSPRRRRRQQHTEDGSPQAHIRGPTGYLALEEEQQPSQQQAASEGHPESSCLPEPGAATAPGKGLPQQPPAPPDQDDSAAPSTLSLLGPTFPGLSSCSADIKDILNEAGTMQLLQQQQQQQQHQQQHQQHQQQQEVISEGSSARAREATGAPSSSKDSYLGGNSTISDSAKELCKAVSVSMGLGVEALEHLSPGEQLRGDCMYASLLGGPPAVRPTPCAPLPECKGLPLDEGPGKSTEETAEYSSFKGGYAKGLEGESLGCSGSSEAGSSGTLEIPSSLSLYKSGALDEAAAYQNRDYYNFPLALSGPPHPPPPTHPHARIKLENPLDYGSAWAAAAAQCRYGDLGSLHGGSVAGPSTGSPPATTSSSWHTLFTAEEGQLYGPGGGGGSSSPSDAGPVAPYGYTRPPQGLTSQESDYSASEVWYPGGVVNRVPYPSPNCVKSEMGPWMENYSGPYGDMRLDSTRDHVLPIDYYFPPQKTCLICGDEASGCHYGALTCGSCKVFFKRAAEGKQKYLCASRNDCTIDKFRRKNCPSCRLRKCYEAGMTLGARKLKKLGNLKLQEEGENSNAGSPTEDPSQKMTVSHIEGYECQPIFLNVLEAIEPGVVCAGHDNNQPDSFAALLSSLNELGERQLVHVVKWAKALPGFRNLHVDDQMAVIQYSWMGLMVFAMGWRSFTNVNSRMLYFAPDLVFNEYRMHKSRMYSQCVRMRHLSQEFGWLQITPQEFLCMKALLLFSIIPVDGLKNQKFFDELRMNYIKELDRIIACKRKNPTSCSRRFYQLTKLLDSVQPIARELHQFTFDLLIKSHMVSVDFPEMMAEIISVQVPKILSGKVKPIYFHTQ

On to `CC(C)(O)C(=O)Nc1ccc([N+](=O)[O-])c(C(F)(F)F)c1`, for which the PC50 result in assay [1] is “inactive”.
By IC50 is commonly meant the concentration that inhibits the measured activity by half. On to `CC[Si](CC)(c1ccc(OC[C@H](O)CO)c(C)c1)c1ccc(OC[C@@H](O)C(C)(C)C)c(C)c1`, for which the outcome in assay [2] was inactive. Further, the Ratio IC50 in [3] stood at 20. In addition, at Androgen receptor, the half-maximal inhibitory concentration (IC50) worked out at 7.4 µM. Besides, the Selectivity Index in the assay listed under Homo sapiens is over 1.4. In addition, the PC50 in assay [1] is over 10 µM.
Consider `CC[Si](CC)(c1ccc(OC[C@@H](O)CO)c(C)c1)c1ccc(OC[C@@H](O)C(C)(C)C)c(C)c1`, for which the IC50 on Androgen receptor was determined as 8.3 µM. The Selectivity Index in the assay listed under Homo sapiens stood at 0.27. Besides, the PC50 in assay [1] came to 2.2 µM.
Taken in the same sequence, the figures for `CC[Si](CC)(c1ccc(OC[C@@H](O)CO)c(C)c1)c1ccc(OC[C@H](O)C(C)(C)C)c(C)c1` (mixture of isomers) were 5.8 µM, 0.14 and 0.81 µM.
A word on the EC50: it is the concentration at which the effect is half-maximal. On to `CCC(CC)(c1ccc(OCC(O)CO)c(C)c1)c1ccc(OCC(O)C(C)(C)C)c(C)c1` (mixture of isomers) [LG-190178], for which the outcome in assay [4] was inactive. In addition, at Androgen receptor, the IC50 was over 10 µM. Moreover, the EC50 in the assay on LNCaP was 20 nM; in the assay on HL-60, 30 nM. Moreover, the PC50 in assay [1] was 0.14 µM.
Turning to `CC[Si](CC)(c1ccc(OCC(=O)C(C)(C)C)c(C)c1)c1ccc(OCC2CO2)c(C)c1` (racemic), the result in assay [4] was inactive. In addition, at Androgen receptor, the IC50 was over 10 µM. In the assay listed under Homo sapiens, the Selectivity Index came out at 0.48. Moreover, the PC50 in [1] is 4.8 µM.
The matching figures for `CC[Si](CC)(c1ccc(OCC(O)CO)c(C)c1)c1ccc(OCC(O)C(C)(C)C)c(C)c1` (mixture of isomers): “inactive”, 6.8 µM, 0.14 and 0.92 µM.
For `CC[Si](CC)(c1ccc(NC[C@H](O)CO)c(C)c1)c1ccc(OCC(=O)C(C)(C)C)c(C)c1`, at Androgen receptor, the IC50 is over 10 µM. Besides, in [1], the PC50 amounted to 2.5 µM.
As to `CC[Si](CC)(c1ccc(OCC(=O)C(C)(C)C)c(C)c1)c1ccc(OCC(=O)C(C)(C)C)c(C)c1`, the result in assay [4] was inactive. In addition, the 50% inhibitory concentration (IC50) at Androgen receptor was determined as 6.2 µM. For the same compound, the Selectivity Index in the assay listed under Homo sapiens is over 4.8. The PC50 in assay [1] is over 30 µM.
For the compound `CC[Si](CC)(c1ccc(NC[C@@H](O)CO)c(C)c1)c1ccc(OCC(=O)C(C)(C)C)c(C)c1`, the IC50 at Androgen receptor is over 10 µM. For the same compound, the PC50 in assay [1] worked out at 7 µM.
`CCC(CC)(c1ccc(OCC(=O)C(C)(C)C)c(C)c1)c1ccc(OCC2CO2)c(C)c1` (racemic): the result in [4] was inactive. Further, the IC50 at Androgen receptor was over 10 µM. In addition, the Selectivity Index in the assay listed under Homo sapiens is under 0.068. Moreover, in [1], the PC50 is 0.68 µM.
With `CC[Si](CC)(c1ccc(OCC(=O)C(C)(C)C)c(C)c1)c1ccc(OC[C@@H](O)CO)c(C)c1`, the IC50 on Androgen receptor was over 10 µM. Besides, the PC50 in assay [1] is 2 µM.
Turning to `CC[Si](CC)(c1ccc(OCC(=O)C(C)(C)C)c(C)c1)c1ccc(OC[C@H](O)CO)c(C)c1`, the outcome in [2] was inactive. Further, the IC50 at Androgen receptor was determined as 4 µM. Also, the Selectivity Index in the assay filed under Homo sapiens turned out to be 0.93. The PC50 in assay [1] was 3.7 µM.
For `CCC(CC)(c1ccc(OCC(=O)C(C)(C)C)c(C)c1)c1ccc(OCC(=O)C(C)(C)C)c(C)c1`, the result in [4] was inactive. Besides, the EC50 is 40 nM on Vitamin D3 receptor, 20 nM with LNCaP and 30 nM in the assay with HL-60. The IC50 on Androgen receptor is over 10 µM. Besides, in the assay listed under Homo sapiens, the Selectivity Index is under 0.46. In assay [1], the PC50 was found to be 4.6 µM.
Regarding `CC[Si](CC)(c1ccc(O)c(C)c1)c1ccc(OC[C@H](O)C(C)(C)C)c(C)c1`, at Androgen receptor, the IC50 is over 10 µM. Besides, in assay [1], the PC50 amounted to 8.2 µM.
In the case of `CC[Si](CC)(c1ccc(OC[C@H](O)CO)c(C)c1)c1ccc(OC[C@H](O)C(C)(C)C)c(C)c1`, the 50% inhibitory concentration (IC50) on Androgen receptor turned out to be 6.7 µM. Also, in the assay filed under Homo sapiens, the Selectivity Index stood at 0.31. In assay [1], the PC50 is 2.1 µM.
